Source: ChEMBL document CHEMBL1122208, “Inhibitors of hepatic mixed-function oxidases. 4. Effects of benzimidazole and related compounds on aryl hydrocarbon hydroxylase activity from phenobarbitone and 3-methylcholanthrene induced rats” (J Med Chem, 1982)
Structures can show the parent of a compound that is named as a salt.

Columns and labels:
Cytochrome P450 2B1 [1] = target: T1, Cytochrome P450 2B1 (Rattus norvegicus, UniProt P00176); assay: Interaction with cytochrome P450 in Phenobarbitone-induced rat hepatic microsomes; format: ADME, Liver; conditions: read-out: Ks
T1 sequence (P00176 whole entry): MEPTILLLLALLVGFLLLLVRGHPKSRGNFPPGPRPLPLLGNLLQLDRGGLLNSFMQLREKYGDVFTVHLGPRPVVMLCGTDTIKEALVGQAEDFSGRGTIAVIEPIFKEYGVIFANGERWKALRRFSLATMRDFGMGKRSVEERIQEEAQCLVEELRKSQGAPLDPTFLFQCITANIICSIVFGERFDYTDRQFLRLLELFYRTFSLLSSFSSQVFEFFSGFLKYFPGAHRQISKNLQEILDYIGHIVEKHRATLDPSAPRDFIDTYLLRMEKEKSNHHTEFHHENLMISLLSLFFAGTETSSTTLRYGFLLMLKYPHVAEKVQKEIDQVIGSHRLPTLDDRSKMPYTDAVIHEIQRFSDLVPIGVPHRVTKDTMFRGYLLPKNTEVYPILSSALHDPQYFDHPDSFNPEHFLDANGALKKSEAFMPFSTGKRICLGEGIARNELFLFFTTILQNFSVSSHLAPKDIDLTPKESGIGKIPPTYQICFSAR
Procedure, shortened: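 Microsomes came from immature male Wistar rats dosed with phenobarbitone, 80 (mg/kg)/day ip for 3 days, and starved 24 h before sacrifice. Difference spectra recorded at 1 mg/mL microsomal protein. Ks obtained in duplicate from abscissal intercept of a double-reciprocal plot of ΔOD (peak-trough) against compound concentration, using five to eight concentrations.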

Cytochrome P450 2B1 [2] = target: T1, Cytochrome P450 2B1; assay: Inhibition of Aminopyrine N-demethylase in Phenobarbitone-treated rats; conditions: read-out: I50
Procedure, shortened: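 Hepatic microsomes from immature male Wistar rats dosed with PB 80 (mg/kg)/day ip for 3 days and starved 24 h. Prepared in 0.1 M potassium phosphate pH 7.4. Aminopyrine N-demethylation followed by formaldehyde formation. Results expressed as molar I50.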

[3] = target: T2, aryl hydrocarbon hydroxylase (cytochrome P450 1A1) (Rattus norvegicus, UniProt P00185); assay: Effect on Aryl hydrocarbon hydroxylase activity in 3-methylcolanthrene-induced rat liver microsomes at 4.3x10E-4M; format: ADME, Microsome; conditions: 3-methylcholanthrene-induced rat liver microsomes, read-out: Control
T2 sequence (P00185 whole entry): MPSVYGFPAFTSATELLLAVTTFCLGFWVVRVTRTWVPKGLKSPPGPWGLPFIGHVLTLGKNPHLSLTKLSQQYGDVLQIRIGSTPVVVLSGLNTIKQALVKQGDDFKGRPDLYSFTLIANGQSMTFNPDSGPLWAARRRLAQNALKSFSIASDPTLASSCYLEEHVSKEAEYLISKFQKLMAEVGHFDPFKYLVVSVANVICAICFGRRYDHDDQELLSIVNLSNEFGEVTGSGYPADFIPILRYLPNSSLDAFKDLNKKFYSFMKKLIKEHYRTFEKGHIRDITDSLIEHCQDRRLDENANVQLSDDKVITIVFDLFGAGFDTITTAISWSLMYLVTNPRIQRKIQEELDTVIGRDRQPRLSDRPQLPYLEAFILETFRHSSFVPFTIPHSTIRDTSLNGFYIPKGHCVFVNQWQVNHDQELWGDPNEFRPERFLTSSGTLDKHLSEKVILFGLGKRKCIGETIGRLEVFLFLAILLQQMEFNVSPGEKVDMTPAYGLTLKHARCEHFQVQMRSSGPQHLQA
Procedure, shortened: (§1)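 Liver microsomes from immature male Wistar rats (100-150 g) given one 3-MC dose (25 mg/kg in corn oil, ip) 3 days before sacrifice, starved 24 h. Incubation: benzo[a]pyrene 357 nmol, MgCl2 3.0 μmol, NADPH 0.50 μmol, 1.2 mg protein, 0.1 M potassium phosphate pH 7.4 (3.0 mL), 6 min, 37 °C. Compound added from 0.07 N HCl or Me2SO-water stock at near-maximal solubility. Fluorescent phenols read ex 396/em 522 nm. Value is % of solvent control, mean of three determinations.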

[4] = target: T2, aryl hydrocarbon hydroxylase (cytochrome P450 1A1); assay: Inhibition of Aryl hydrocarbon hydroxylase in phenobarbitone-treated rats; conditions: read-out: I50
Procedure, shortened: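 Microsomes from immature male Wistar rats (100-150 g) given PB 80 (mg/kg)/day ip for 3 days, starved 24 h. Incubation: BP 285 nmol, MgCl2 3.0 μmol, NADPH 0.50 μmol, protein 1.2 mg, 0.1 M K phosphate pH 7.4, 3.0 mL. Run 10 min at 37 °C. Phenol fluorescence read at ex 396/em 522 nm. I50 by linear regression over five to eight inhibitor concentrations, mean of duplicates.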

[5] = target: T3, cytochrome P450 (cytochrome P450 1A1) (Rattus norvegicus, UniProt P00185); assay: Interaction with cytochrome P450 in 3-methylcholanthrene-induced rat hepatic microsomes; format: ADME, Liver; conditions: read-out: Ks
T3 sequence (P00185 whole entry): T2 sequence (P00185 whole entry)
Procedure, shortened: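 Hepatic microsomes from immature male Wistar rats given 3-MC (25 mg/kg in corn oil, ip, single dose) 3 days before sacrifice, starved 24 h. Optical difference spectra recorded at 1 mg/mL microsomal protein. Ks taken from abscissal intercept of double-reciprocal plot of ΔOD (peak-trough) vs concentration, five to eight concentrations, in duplicate.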

[6] = Partition coefficient (logP); format: physicochemical; conditions: octanol/water
[7] = target: T2, aryl hydrocarbon hydroxylase (cytochrome P450 1A1); assay: Effect on Aryl hydrocarbon hydroxylase activity in 3-methylcolanthrene-induced rat liver microsomes at 3.6x10E-4M; format: ADME, Microsome; conditions: 3-methylcholanthrene-induced rat liver microsomes, read-out: Control
Procedure, shortened: (§2)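 Liver microsomes from immature male Wistar rats (100-150 g) given one 3-MC dose (25 mg/kg in corn oil, ip) 3 days before sacrifice, starved 24 h. Incubation: BP 357 nmol, MgCl2 3.0 μmol, NADPH 0.50 μmol, protein 1.2 mg, 0.1 M K phosphate pH 7.4, 3.0 mL final volume. Run 6 min at 37 °C. Fluorescent phenols read at ex 396/em 522 nm. Activity given as % of solvent control, mean of three determinations, at roughly maximum solubility.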

[8] = target: T2, aryl hydrocarbon hydroxylase (cytochrome P450 1A1); assay: Effect on Aryl hydrocarbon hydroxylase activity in 3-methylcolanthrene-induced rat liver microsomes at 2.3x10E-4M; format: ADME, Microsome; conditions: 3-methylcholanthrene-induced rat liver microsomes, read-out: Control; procedure, shortened: as §2
Cytochrome P450 2B1 [9] = target: T1, Cytochrome P450 2B1; assay: Interaction (Ks) with cytochrome P450 in phenobarbitone-induced rat hepatic microsomes; format: ADME, Liver; conditions: read-out: Ks
Procedure, shortened: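 Difference spectra recorded with microsomes from PB-treated rats (80 (mg/kg)/day ip, 3 days) at 1 mg/mL microsomal protein. Ks obtained in duplicate from double-reciprocal plots of ΔOD (peak-trough) versus five to eight ligand concentrations, using the abscissal intercept.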

[10] = target: T3, cytochrome P450 (cytochrome P450 1A1); assay: Interaction (Ks) with cytochrome P450 in 3-methylcholanthrene-induced rat hepatic microsomes; format: ADME, Liver; conditions: read-out: Ks
Procedure, shortened: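 Optical difference spectra recorded with microsomes from 3-MC-treated rats (25 mg/kg in corn oil, ip, 3 days) at 1 mg/mL protein. Ks taken from the abscissal intercept of double-reciprocal plots of ΔOD (peak-trough) against five to eight compound concentrations, determined in duplicate.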

[11] = target: T2, aryl hydrocarbon hydroxylase (cytochrome P450 1A1); assay: Effect on Aryl hydrocarbon hydroxylase activity in 3-methylcolanthrene-induced rat liver microsomes at 5.0x10E-5M; format: ADME, Microsome; conditions: 3-methylcholanthrene-induced rat liver microsomes, read-out: Control; procedure, shortened: as §2
[12] = target: T2, aryl hydrocarbon hydroxylase (cytochrome P450 1A1); assay: Effect on Aryl hydrocarbon hydroxylase activity in 3-methylcolanthrene-induced rat liver microsomes at 1.7x10E-4M; format: ADME, Microsome; conditions: 3-methylcholanthrene-induced rat liver microsomes, read-out: Control; procedure, shortened: as §2
[13] = target: T2, aryl hydrocarbon hydroxylase (cytochrome P450 1A1); assay: Effect on Aryl hydrocarbon hydroxylase activity in 3-methylcolanthrene-induced rat liver microsomes at 5.9x10E-4M; format: ADME, Microsome; conditions: 3-methylcholanthrene-induced rat liver microsomes, read-out: Control; procedure, shortened: as §2
[14] = target: T2, aryl hydrocarbon hydroxylase (cytochrome P450 1A1); assay: Effect on Aryl hydrocarbon hydroxylase activity in 3-methylcolanthrene-induced rat liver microsomes at 1.2x10E-3M; format: ADME, Microsome; conditions: 3-methylcholanthrene-induced rat liver microsomes, read-out: Control; procedure, shortened: as §1
[15] = target: T2, aryl hydrocarbon hydroxylase (cytochrome P450 1A1); assay: Effect on Aryl hydrocarbon hydroxylase activity in 3-methylcolanthrene-induced rat liver microsomes at 8x10E-4M; format: ADME, Microsome; conditions: 3-methylcholanthrene-induced rat liver microsomes, read-out: Control; procedure, shortened: as §1
[16] = target: T2, aryl hydrocarbon hydroxylase (cytochrome P450 1A1); assay: Effect on Aryl hydrocarbon hydroxylase activity in 3-methylcolanthrene-induced rat liver microsomes at 5.2x10E-5M; format: ADME, Microsome; conditions: 3-methylcholanthrene-induced rat liver microsomes, read-out: Control; procedure, shortened: as §2

Row | Structure (SMILES) | IC50 (Cytochrome P450 2B1 [2]) [µM] | IC50 [4] [µM] | logP [6] | Kd (Cytochrome P450 2B1 [1]) [µM] | Kd [5] [µM] | other results
1 | c1ccc(-c2c[nH]cn2)cc1 | 7.4 | 33 | – | 1.1 | 1.7 | activity at 0.00043 M [3]: 83%
2 | Cc1nc2cc(C)c(C)cc2[nH]1 | 370 | 170 | 2.85 | 100 | 28 | activity at 0.00023 M [8]: 77%
3 | CCc1nc2cc(C)c(C)cc2[nH]1 | 180 | 110 | 3.35 | – | – | –
4 | Cc1ccc2[nH]cnc2c1 | – | – | – | 62 | – | Kd [10]: 210 µM
5 | Cc1nc2ccccc2[nH]1 | 1080 | 670 | 1.85 | 440 | 510 | –
6 | CCCc1nc2ccccc2[nH]1 | 300 | 480 | 2.85 | – | – | activity at 0.00059 M [13]: 99%
7 | CCc1nc2ccccc2[nH]1 | 670 | 630 | 2.35 | – | – | –
8 | c1ccc2[nH]cnc2c1 [BENZIMIDAZOLE] | 980 | 1100 | 1.35 | 110 | 3200 | activity at 0.0012 M [14]: 101%
9 | Cc1cc2nc[nH]c2cc1C [DIMEDAZOL] | 180 | 97 | 2.35 | 62 | 320 | activity at 0.0008 M [15]: 69%

Second part, led by results:

Row | IC50 (Cytochrome P450 2B1 [2]) [µM] | IC50 [4] [µM] | logP [6] | Structure (SMILES) | Kd (Cytochrome P450 2B1 [1]) [µM] | Kd [5] [µM] | other results
10 | 50 | 82 | 3.85 | CCCCCc1nc2ccccc2[nH]1 | – | – | activity at 0.00036 M [7]: 89%
11 | 53 | 84 | – | c1ccc2cc3[nH]cnc3cc2c1 | – | – | Kd (Cytochrome P450 2B1 [9]): 15 µM; Kd [10]: 82 µM
12 | 15 | 18 | 6.85 | CCCCCCCCCCCc1nc2ccccc2[nH]1 | – | – | activity at 50 µM [11]: 103%
13 | 26 | 24 | 4.85 | CCCCCCCc1nc2ccccc2[nH]1 | – | – | activity at 0.00017 M [12]: 93%
14 | 8.2 | 22 | – | CCCC(C(=O)OCCN(CC)CC)(c1ccccc1)c1ccccc1 [PROADIFEN HYDROCHLORIDE] | – | – | activity at 52 µM [16]: 105%
